# Assay results from ChEMBL document CHEMBL3120121, “Insights on pregnane-X-receptor modulation. Natural and semisynthetic steroids from Theonella marine sponges” (Eur J Med Chem, 2014).
# Assays:
# Assay type in all cases: cell-based; call rule not given here
# [1] = biological target: T1, Nuclear receptor subfamily 1 group I member 2 (Homo sapiens, UniProt O75469); test: Antagonist activity at human full-length PXR transfected in human HepG2 cells co-transfected with pSG5-RXR assessed as reversal of rifaximin-induced transactivation at 10 to 25 uM after 18 hrs by luciferase reporter gene assay; settings: hepg2, 18 h
# T1 sequence (O75469 whole entry): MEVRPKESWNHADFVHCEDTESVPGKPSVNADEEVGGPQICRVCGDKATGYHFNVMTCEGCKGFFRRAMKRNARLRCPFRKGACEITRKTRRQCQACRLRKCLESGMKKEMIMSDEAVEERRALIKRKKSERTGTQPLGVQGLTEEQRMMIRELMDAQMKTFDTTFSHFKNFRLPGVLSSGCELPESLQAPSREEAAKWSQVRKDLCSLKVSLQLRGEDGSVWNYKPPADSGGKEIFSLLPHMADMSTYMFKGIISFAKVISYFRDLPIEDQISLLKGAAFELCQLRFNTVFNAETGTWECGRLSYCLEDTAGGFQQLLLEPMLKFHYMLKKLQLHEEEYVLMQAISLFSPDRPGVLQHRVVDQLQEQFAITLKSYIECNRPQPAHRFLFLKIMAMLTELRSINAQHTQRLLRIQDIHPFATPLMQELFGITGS
# Summary of the method: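 Dose–response antagonism test in a luciferase reporter assay: transfected HepG2 cells received compound at 10, 25 or 50 together with rifaximin 10 to assess reversal of rifaximin-driven PXR transactivation.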
# [2] = biological target: T1, Nuclear receptor subfamily 1 group I member 2; test: Partial agonist activity at human full-length PXR transfected in human HepG2 cells co-transfected with RXR assessed as reversal of rifaximin-induced transactivation at 50 uM after 18 hrs by luciferase reporter gene assay; settings: hepg2, 18 h
# Summary of the method: (§1)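 HepG2 cells cotransfected with pSG5-hPXRT1, pSG5-RXR, pCMV-βgal and pGL3(henance)PXRE reporter. At 24 h post-transfection, primed 18 h with compound at 50 plus rifaximin at 10 (antagonist mode). Luciferase luminescence measured in lysates and normalized to β-galactosidase activity. Significance p < 0.05 vs rifaximin.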
# [3] = biological target: T1, Nuclear receptor subfamily 1 group I member 2; test: Antagonist activity at human full-length PXR transfected in human HepG2 cells co-transfected with pSG5-RXR assessed as reversal of rifaximin-induced transactivation at 50 uM after 18 hrs by luciferase reporter gene assay; settings: hepg2, 18 h; summary of the method: as §1
# [4] = biological target: T1, Nuclear receptor subfamily 1 group I member 2; test: Agonist activity at human full-length PXR transfected in human HepG2 cells co-transfected with pSG5-RXR assessed as induction of transactivation by dual-luciferase reporter gene assay; settings: for Activity: human, hepg2
# Summary of the method: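 HepG2 cells grown at 37 °C in MEM with Earle's salts, 10% FBS, 1% L-glutamine, 1% penicillin/streptomycin, seeded at 5 × 10^4 cells/well. Cotransfected with pSG5-hPXRT1, pSG5-RXR, pGL4.70-Renilla and pGL3(henance)PXRE reporter. Treated with rising concentrations (1, 10, 50) with rifaximin as positive control. Dual-luciferase readout; firefly RLU divided by Renilla RLU; EC50 from concentration–response curve.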
SMILES,Activity [1],Activity [2],Activity [3],EC50 [4] [µM],Activity [4]
CC(C)[C@H](C)CC[C@@H](C)[C@H]1CCC2=C3CC[C@H]4[C@@H](C)[C@@H](O)CC[C@]4(C)[C@H]3CC[C@@]21C,Not Active,Active,Active,–,–
CC(C)[C@H](C)CC[C@@H](C)[C@H]1CCC2=C3CC[C@H]4[C@H](C)[C@H](O)CC[C@]4(C)[C@H]3CC[C@@]21C,–,Active,–,18,Dose-dependent effect
C=C1[C@@H](O)CC[C@@]2(C)[C@H]1CCC1=C3CC[C@H]([C@H](C)CCC=C(C)C)[C@@]3(C)CC[C@@H]12,–,Active,–,21,Dose-dependent effect
